Experiment [1] has as its target T1, Neuronal acetylcholine receptor; alpha4/beta2 (Rattus norvegicus, UniProt P09483+P12390). In words: Inhibition of [3H](-)-nicotine binding to rat brain (minus cerebellum) Nicotinic acetylcholine receptor alpha4-beta2. The experiment is classed as tissue-based. In short, it runs like this:
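Rat brain homogenate with cerebellum removed, labelled with [3H](-)nicotine. IC50 taken from a plot of log concentration against percent displacement, then converted to Ki. At least triplicate.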

The subject of experiment [2] is Mus musculus. As to the kind of experiment: Nicotine-like action of the compound tested in mouse in hypothermia assay at 15 mg/kg sc dose; NA = Not active. The experiment is classed as functional, organism-based. More on the design: dose 15 mg/kg. In short, it runs like this:
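Male ICR mice (20–25 g), at least six per dose, given compound or saline sc. Rectal temperature read by thermistor probe inserted 24 mm, just before and 30 min after injection.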

In experiment [3] the test system is Mus musculus. In words: Nicotine-like action of the compound tested in mouse in spontaneous activity assay at 15 mg/kg sc dose; NA = Not active. Type of experiment: functional, organism-based. More on the design: dose 15 mg/kg. Put shortly:
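Male ICR mice (20–25 g), at least six per dose, given compound or 0.9% saline sc. Placed in individual photocell activity cages 5 min after injection. Beam interruptions counted over the next 10 min.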

The target in experiment [4] is T1, Neuronal acetylcholine receptor; alpha4/beta2. As to the kind of experiment: Inhibition of [3H]epibatidine binding to rat Nicotinic acetylcholine receptor alpha4-beta2. The experiment is classed as protein-complex assay.
For experiment [5], the system named is Mus musculus. In words: Percent of maximal possible antinociceptive effect at 15 mg/kg dose; failed to produce effect. Type of experiment: functional.
Experiment [6] has as its target Neuronal acetylcholine receptor; alpha2/beta2 (Rattus norvegicus, UniProt P12389+P12390). As to the kind of experiment: Binding affinity for rat Nicotinic acetylcholine receptor alpha2-beta2. Type of experiment: protein-complex assay. Put shortly: (§1)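 Binding run by the NIMH Psychoactive Drug Screening Program under standard protocols, using cloned rat receptor preparations.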

In experiment [7] the target is Neuronal acetylcholine receptor; alpha2/beta4 (Rattus norvegicus, UniProt P12389+P12392). As to the kind of experiment: Binding affinity for rat Nicotinic acetylcholine receptor alpha2-beta4. Type of experiment: protein-complex assay. In short, it runs like this:
as §1

Experiment [8] concerns the target Neuronal acetylcholine receptor; alpha3/beta2 (Rattus norvegicus, UniProt P04757+P12390). As to the kind of experiment: Binding affinity for rat Nicotinic acetylcholine receptor alpha3-beta2. Type of experiment: protein-complex assay. In short, it runs like this:
as §1

Experiment [9] concerns the target Neuronal acetylcholine receptor; alpha3/beta4 (Rattus norvegicus, UniProt P04757+P12392). As to the kind of experiment: Binding affinity for rat Nicotinic acetylcholine receptor alpha3-beta4. Type of experiment: protein-complex assay. Put shortly:
as §1

Experiment [10] has as its target Neuronal acetylcholine receptor; alpha4/beta4 (Rattus norvegicus, UniProt P09483+P12392). In words: Binding affinity for rat Nicotinic acetylcholine receptor alpha4-beta4. The experiment is classed as protein-complex assay. Put shortly:
as §1

The values below come from ChEMBL document CHEMBL1140237, “6-(2-Phenylethyl)nicotine: a novel nicotinic cholinergic receptor ligand” (Bioorg Med Chem Lett, 2005).

The Ki is a dissociation constant, usually derived from enzyme kinetics or from competition with a known ligand. A lower Ki goes with higher affinity.

Molecules are shown by their SMILES. Calls of active or inactive are those of the source. The calls are words filed in the database; no cut-off is given here.

T1 sequence (P09483 whole entry): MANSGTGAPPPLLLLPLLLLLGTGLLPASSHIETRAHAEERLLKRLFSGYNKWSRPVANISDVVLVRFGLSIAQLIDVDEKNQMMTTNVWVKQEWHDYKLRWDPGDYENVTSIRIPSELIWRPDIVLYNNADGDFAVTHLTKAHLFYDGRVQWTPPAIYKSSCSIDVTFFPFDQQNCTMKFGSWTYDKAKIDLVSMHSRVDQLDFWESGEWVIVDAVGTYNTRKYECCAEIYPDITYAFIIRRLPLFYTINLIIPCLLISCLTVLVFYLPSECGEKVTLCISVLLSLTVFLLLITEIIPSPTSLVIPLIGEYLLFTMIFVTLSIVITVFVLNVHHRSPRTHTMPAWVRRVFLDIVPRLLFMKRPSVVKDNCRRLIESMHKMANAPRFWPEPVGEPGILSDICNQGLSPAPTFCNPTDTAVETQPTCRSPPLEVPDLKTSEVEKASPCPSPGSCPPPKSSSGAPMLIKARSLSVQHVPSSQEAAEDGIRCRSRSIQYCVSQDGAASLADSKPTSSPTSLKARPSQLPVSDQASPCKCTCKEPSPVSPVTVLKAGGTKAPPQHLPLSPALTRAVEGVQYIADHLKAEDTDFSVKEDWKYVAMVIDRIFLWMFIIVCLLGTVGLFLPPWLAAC
T1 sequence (P12390 whole entry): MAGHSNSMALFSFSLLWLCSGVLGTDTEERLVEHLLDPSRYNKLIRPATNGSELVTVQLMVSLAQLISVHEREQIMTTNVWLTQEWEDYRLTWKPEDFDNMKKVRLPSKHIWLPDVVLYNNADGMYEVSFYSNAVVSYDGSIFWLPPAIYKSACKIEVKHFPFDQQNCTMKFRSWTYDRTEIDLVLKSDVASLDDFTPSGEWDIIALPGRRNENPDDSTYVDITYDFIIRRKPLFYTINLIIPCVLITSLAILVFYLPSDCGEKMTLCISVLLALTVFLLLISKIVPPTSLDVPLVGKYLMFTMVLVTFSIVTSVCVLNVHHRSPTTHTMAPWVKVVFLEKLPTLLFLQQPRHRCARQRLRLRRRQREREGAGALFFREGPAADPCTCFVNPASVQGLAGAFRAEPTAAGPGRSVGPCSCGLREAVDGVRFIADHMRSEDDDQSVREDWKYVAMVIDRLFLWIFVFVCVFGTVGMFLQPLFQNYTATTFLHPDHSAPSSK
Neuronal acetylcholine receptor; alpha4/beta4, sequence (P09483 whole entry): as the sequence (P09483 whole entry) above
Neuronal acetylcholine receptor; alpha4/beta4, sequence (P12392 whole entry): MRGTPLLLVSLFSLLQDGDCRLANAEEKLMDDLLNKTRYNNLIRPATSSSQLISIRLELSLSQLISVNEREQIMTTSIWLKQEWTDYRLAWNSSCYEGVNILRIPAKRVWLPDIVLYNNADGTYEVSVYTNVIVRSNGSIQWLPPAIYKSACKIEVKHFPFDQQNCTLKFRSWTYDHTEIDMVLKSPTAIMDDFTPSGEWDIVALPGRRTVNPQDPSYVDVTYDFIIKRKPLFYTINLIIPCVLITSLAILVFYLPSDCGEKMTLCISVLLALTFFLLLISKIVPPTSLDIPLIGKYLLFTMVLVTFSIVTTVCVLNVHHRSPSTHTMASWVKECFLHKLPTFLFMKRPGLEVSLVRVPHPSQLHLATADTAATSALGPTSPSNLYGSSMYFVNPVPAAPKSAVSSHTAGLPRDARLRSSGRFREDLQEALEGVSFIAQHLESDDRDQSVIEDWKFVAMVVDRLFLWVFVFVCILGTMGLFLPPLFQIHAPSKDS
Neuronal acetylcholine receptor; alpha3/beta2, sequence (P04757 whole entry): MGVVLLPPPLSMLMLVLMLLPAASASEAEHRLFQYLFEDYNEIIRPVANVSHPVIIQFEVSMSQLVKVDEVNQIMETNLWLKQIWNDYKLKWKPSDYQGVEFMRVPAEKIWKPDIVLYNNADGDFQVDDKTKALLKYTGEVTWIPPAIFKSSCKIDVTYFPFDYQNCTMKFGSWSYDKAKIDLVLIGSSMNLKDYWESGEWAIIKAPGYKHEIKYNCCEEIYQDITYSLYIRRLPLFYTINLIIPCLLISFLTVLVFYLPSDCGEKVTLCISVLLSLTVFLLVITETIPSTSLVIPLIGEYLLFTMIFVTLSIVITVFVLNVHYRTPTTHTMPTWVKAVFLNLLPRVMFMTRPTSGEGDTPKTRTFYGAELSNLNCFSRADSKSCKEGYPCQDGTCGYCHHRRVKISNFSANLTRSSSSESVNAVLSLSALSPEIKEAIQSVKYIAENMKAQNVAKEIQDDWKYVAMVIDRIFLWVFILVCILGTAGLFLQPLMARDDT
Neuronal acetylcholine receptor; alpha3/beta2, sequence (P12390 whole entry): as the sequence (P12390 whole entry) above
Neuronal acetylcholine receptor; alpha3/beta4, sequence (P04757 whole entry): as the sequence (P04757 whole entry) above
Neuronal acetylcholine receptor; alpha3/beta4, sequence (P12392 whole entry): as the sequence (P12392 whole entry) above
Neuronal acetylcholine receptor; alpha2/beta2, sequence (P12389 whole entry): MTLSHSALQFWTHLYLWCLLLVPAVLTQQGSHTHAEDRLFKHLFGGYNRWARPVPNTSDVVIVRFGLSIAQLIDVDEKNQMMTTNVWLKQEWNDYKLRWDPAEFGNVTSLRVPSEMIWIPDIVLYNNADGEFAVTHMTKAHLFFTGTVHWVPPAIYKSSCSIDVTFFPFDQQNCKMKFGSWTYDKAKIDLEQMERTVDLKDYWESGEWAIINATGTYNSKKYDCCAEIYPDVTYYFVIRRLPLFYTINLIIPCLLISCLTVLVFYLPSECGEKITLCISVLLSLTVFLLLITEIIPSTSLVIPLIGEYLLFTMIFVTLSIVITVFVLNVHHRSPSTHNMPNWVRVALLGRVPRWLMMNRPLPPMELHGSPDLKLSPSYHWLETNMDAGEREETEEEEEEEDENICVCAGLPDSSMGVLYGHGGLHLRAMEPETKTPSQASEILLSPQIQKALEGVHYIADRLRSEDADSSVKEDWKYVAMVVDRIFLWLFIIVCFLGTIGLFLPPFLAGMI
Neuronal acetylcholine receptor; alpha2/beta2, sequence (P12390 whole entry): as the sequence (P12390 whole entry) above
Neuronal acetylcholine receptor; alpha2/beta4, sequence (P12389 whole entry): as the sequence (P12389 whole entry) above
Neuronal acetylcholine receptor; alpha2/beta4, sequence (P12392 whole entry): as the sequence (P12392 whole entry) above

`COc1ccc(CCc2ccc(C3CCCN3C)cn2)cc1` (stereo not given) yielded a Ki in [1] of 10 nM.
Same read-out and setting: to `CN1CCCC1c1ccc(CCCc2ccccc2)nc1` (single isomer, unassigned; (-)) belongs 72 nM; to `CN1CCCC1c1ccc(CCc2ccc(Cl)cc2)nc1` (stereo not given), 40 nM.
As to `CCc1ccc(C2CCCN2C)cn1` (stereo not given), the affinity in experiment [1] corresponds to a Ki of 5.6 nM.
Regarding `CN1CCCC1c1ccc(CCc2ccccc2)nc1` (stereo not given), the result in the experiment on Mus musculus [2] and with Mus musculus [3] was inactive. Besides, the Ki in experiment [4] came out at 200 nM; in [1] it was 15 nM; in experiment [6], 490 nM; in experiment [7] it was 1200 nM; in [8], 2000 nM; in experiment [9], 4600 nM. For the same compound, the Ki in experiment [10] is 400 nM. For the same compound, the MPE with Mus musculus [5] amounted to 2%.
For the compound `CCN(C)CCc1ccc(CCc2ccccc2)nc1`, the Ki in experiment [1] is over 10000 nM.
Still for that read-out and setting: with `CN1CCCC1c1ccc(CC(O)c2ccccc2)nc1` (stereo not given) the figure was 275 nM.
Consider `CN1CCCC1c1ccc(C(=O)O)nc1` (stereo not given), for which the Ki in experiment [1] was over 10000 nM.
Take `CN1CCCC1c1ccc(CCCc2ccccc2)nc1` (single isomer, unassigned; (+)): in experiment [1], the inhibition constant (Ki) was over 10000 nM.
Regarding `CN1CCCC1c1ccc(/C=C/c2ccccc2)nc1` (stereo not given), affinity in experiment [1] was put at a Ki of 350 nM.
The same measure, in the same setting: with `CCCc1ccc(C2CCCN2C)cn1` (stereo not given) the figure was 17 nM.
